Screening data as filed in PubChem.
BAP1 inh = inhibitors of BAP1 deubiquitinase, primary screen, biochemical, Ub-AMC fluorescence, kinetic. calls only at 20 µM. Ubiquitin carboxyl-terminal hydrolase BAP1 (Homo sapiens), Q92560. recombinant BAP1, Ub-AMC hydrolysis fluorescence kinetic; hits give low values. actives 0.48% (n = 72,000);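 active means activity remaining at or below 50% of control, provided the compound also passes the data quality filters; inactive means the rest, including low values that fail the filters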;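 further: 100% = DMSO wells rate and 0% = substrate alone blank rate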
M1 agonist = M1 muscarinic receptor agonists, primary screen, CHO-M1 cells, Fluo-4 calcium, agonist mode; Muscarinic acetylcholine receptor M1; Fluo-4 calcium fluorescence; hits give high values; B-score at 10 µM; actives 3% (n = 64,000); AID 626, 2007;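 active means fluorescence rise, raw or as B-score row- and column-corrected plate score, outside the 99.7% band of its plate's samples, either direction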
M1 antagonist = antagonists of rat M1 muscarinic receptor; B-score at 10 µM; actives 3.4% (n = 64,000); CHO-M1 cells, Fluo-4 calcium, ACh EC80 antagonist mode; hits give low values;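 active means calcium fluorescence response, raw or row-and-column corrected B-score, differing from the plate sample mean either way at a set confidence level, mostly lower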
D1 allo mod = D1 CRE-luciferase signal change, two-sided – cell-based, HEK293 D1, dopamine EC30, D1 allosteric modulator project, primary screen; AID 641, 2007; actives 5.9% (n = 58,000); dopamine EC30 potentiation; actives deviate in either direction; B-score at 10 µM;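 active means luminescence count or its row- and column-corrected plate score outside the 99.7% band of the plate's sample wells, on either side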
HEK293 NFkB inh = inhibitors of PMA/ionomycin-induced NF-kB reporter, primary screen, antigen receptor NF-kB inhibitor project, cell-based, HEK-293 luciferase reporter, luminescence | HEK-293 NF-kB luciferase reporter | inhibition, % at 3 µM | actives 0.21% (n = 62,000) | AID 465, 2006;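 active means inhibition above the mean of all tested compounds plus 3 SD, cut at about 40% in these data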;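 further: 0% = stimulated DMSO wells and 100% = 10 µM reference inhibitor 5653914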
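Timing: 1 h pretreatment, 16 h stimulation, 37 °C; system: HEK-293 cells with stable firefly luciferase reporter driven by four HIV NF-kB elements; doses: 3 µM once, 0.30% DMSO; measured by: luciferase luminescence; control set: DMSO and 10 µM reference inhibitor; repeats: single test; reagent: PMA plus ionomycin mix as NF-kB-activating stimulus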
DAT uptake mod = changed hDAT dopamine uptake under cocaine IC80, either direction, primary screen, cocaine antagonist project, cell-based, LLC-PK1 hDAT, [14C]-dopamine uptake, MLSMR | LLC-PK1 hDAT cells, [14C]-dopamine uptake with cocaine IC80; actives deviate in either direction | B-score at 10 µM | actives 1.3% (n = 110,000) | AID 449768, 2010;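 active means Z score or B-score, a plate-position-corrected score, falls beyond the plate's 99.7% confidence bounds, in either direction; inactive means both scores lie inside the 99.7% bounds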;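 further: scored against the spread of the other compound wells on the same plate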
Target sequence (Q01959 whole entry, looked up): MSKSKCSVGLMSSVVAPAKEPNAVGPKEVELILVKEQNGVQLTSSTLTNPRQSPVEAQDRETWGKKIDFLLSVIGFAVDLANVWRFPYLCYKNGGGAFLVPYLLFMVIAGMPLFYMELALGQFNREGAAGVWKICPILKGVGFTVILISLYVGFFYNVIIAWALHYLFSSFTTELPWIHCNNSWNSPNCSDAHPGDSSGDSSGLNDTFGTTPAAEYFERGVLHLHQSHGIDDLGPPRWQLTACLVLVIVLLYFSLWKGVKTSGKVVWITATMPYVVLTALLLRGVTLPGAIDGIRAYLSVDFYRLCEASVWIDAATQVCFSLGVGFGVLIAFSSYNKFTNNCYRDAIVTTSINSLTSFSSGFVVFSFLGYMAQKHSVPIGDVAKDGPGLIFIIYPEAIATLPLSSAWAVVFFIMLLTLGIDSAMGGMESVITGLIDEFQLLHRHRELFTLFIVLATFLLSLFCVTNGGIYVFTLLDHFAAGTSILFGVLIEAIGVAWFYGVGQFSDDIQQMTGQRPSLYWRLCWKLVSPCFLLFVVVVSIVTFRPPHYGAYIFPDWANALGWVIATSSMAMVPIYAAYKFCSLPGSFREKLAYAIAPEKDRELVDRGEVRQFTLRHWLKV
M1 agonist conf = rat M1 muscarinic receptor agonists, confirmation, CHO-M1 cells, Fluo-4 calcium, duplicate retest; shares compounds with M1 agonist; Fluo-4 calcium fluorescence, agonist mode; actives lie on both sides; fluorescence change (max-min) at 10 µM; actives 19% (n = 1,700); AID 1488, 2009;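 active means fluorescence change differs from the solvent-only DMSO control mean at a set confidence level in both duplicate runs; inconclusive means differs from solvent-only control mean in just one of two runs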;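 further: an EC20 dose of acetylcholine follows compound addition during the same imaging run; raw fluorescence intensity difference in instrument units with no normalization to controls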
M4 ag counter = agonist activity at rat M4 receptor, confirmation, counter-screen for M1 allosteric modulator project, cell-based, agonist mode. AID 1741, 2009. shares compounds with M1 agonist. fluorescence change (max-min) at 10 µM. CHO M4/Gqi5 cells, Fluo-4 calcium fluorescence; actives lie on both sides. actives 9% (n = 1,700);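 active means fluorescence change differing from the plate's solvent-only control wells at 99.7% confidence in both duplicates, whether higher or lower; inconclusive means differs from solvent controls in only one of two duplicates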
Starred values were filed as active, the others as inactive; i = inactive; ? = inconclusive; / = no result shown. This is a sample that favours compounds with a hit; in the whole collection about 7.2% have one here.

SMILES	BAP1 inh	M1 agonist	M1 antagonist	D1 allo mod	HEK293 NFkB inh	DAT uptake mod	M1 agonist conf	M4 ag counter
CCSc1nnc(NC(=O)c2ccccn2)s1	i	11.2*	-0.105	-5.84*	-36.0	0.0867	?	-59.5
CCSc1nc2c(c(=O)n1C1CCOC(C)(C)C1)C1(CCCCC1)Cc1ccccc1-2 (stereo not given)	i	/	/	/	/	/	/	/
CCC(c1ccccc1)c1nnc(N)s1 (stereo not given)	i	/	/	/	/	/	/	/
Cc1nn(-c2ccccc2)c(Cl)c1C(=O)N1CCN(c2ncnc3c2cnn3-c2ccccc2)CC1	i	2.54*	-3.4*	/	0.4	1.3	-27.3*	-56.6
COc1cc(C=Nc2ccccc2O)c([N+](=O)[O-])cc1OC	i	/	/	/	/	/	/	/
O=S(=O)(NCCOCC(F)(F)C(F)F)c1ccc2oc3ccccc3c2c1	i	14.6*	-1.1	/	9.0	0.195	-22.4*	-31.1
Cn1c(N2CCC(C(N)=O)CC2)nc2c1c(=O)n(Cc1ccc(Cl)cc1)c(=O)n2C	i	0.0113	0.552	-0.922	15.6	1.61	/	/
Nc1c(-c2ccccc2)cnn1-c1cccc([N+](=O)[O-])c1	/	/	/	/	/	-0.0219	/	/
COc1cc(-c2nc3cnccn3c2Nc2ccc3c(c2)OCCO3)ccc1O	/	3.51*	0.262	-0.928	7.2	0.0279	-4.2	?
COCC(=O)Nc1ccc(N(C)C)cc1	i	-2.91*	-0.0151	0.176	12.0	-0.87	-33.4*	-71.4
O=C(Nc1nc(-c2ccccc2)c(-c2ccccc2)s1)c1ccc(S(=O)(=O)N2CCOCC2)cc1	i	/	/	/	/	/	/	/
CCOc1ccc2nc(NCCNC(=O)CC)c(C#N)cc2c1	i	9.69*	-0.522	0.69	9.6	2.27	133*	71.2
Cc1ccc(OCC(=O)Nc2ccc(-c3nc4ncccc4o3)cc2)c(C)c1	/	3.35*	-1.18	0.407	-5.4	-0.22	?	-48.7
COc1ccc(C=Cc2ccc([N+](=O)[O-])cc2)c(OC)c1	i	/	/	/	/	/	/	/
Cc1cc(C)c(NC(=O)C2CCCN2CCO)c(C)c1 (stereo not given)	i	2*	0.223	0.121	8.4	-1.38	1.76	-8.93
O=C1CN(C(=O)COC(=O)c2ccccc2NC(=O)c2ccco2)c2ccccc2N1	i	3.58*	-0.733	0.00134	9.0	1.99	?	?
COC(=O)c1c(NC(=O)c2ccc([N+](=O)[O-])cc2Cl)sc2c1C(C(=O)OC)CC2 (stereo not given)	i	/	/	/	/	/	/	/
O=S(=O)(c1ccc(SCCO)nc1)N1CCCC1	/	/	/	-1.03	14.2	-0.485	/	/
Fc1ccc(-c2nc(-c3ccccc3)c3ccccn23)cc1	i	/	/	/	/	/	/	/
CCOc1ccc(C(=O)N2CCN(C(=O)c3ccco3)CC2)cc1OCC	i	-0.941	0.127	1.9	3.2	0.137	/	/
CC(C)COC(=O)NCCOC(=O)Nc1cccc(Cl)c1	i	7.52*	-2.16*	-0.959	11.7	0.419	-0.806	-84.9*
Cc1cccn2c(=O)c3cc(C(=O)NCc4ccco4)c(=N)n(CCOCCO)c3nc12	i	11.7*	-0.935	-0.678	-11.6	-0.412	107*	?
O=C(Nc1ccc2oc(-c3ccc(Br)cc3)nc2c1)c1ccc(Cl)cc1	i	/	/	/	/	/	/	/
CCOC(=O)CSc1nc2ccccc2c(=O)n1CC1CCCO1 (stereo not given)	i	-0.019	-0.59	/	1.9	-0.125	/	/
CC1Sc2sc(=S)sc2SC(C)C1=O (stereo not given)	i	/	/	/	/	/	/	/
SMILES	BAP1 inh	M1 agonist	M1 antagonist	D1 allo mod	HEK293 NFkB inh	DAT uptake mod	M1 agonist conf	M4 ag counter
O=c1cc(CNC2CCCCC2)c2ccccc2[nH]1	i	-3.02*	-0.199	-0.205	15.6	-1.04	?	-48.4
Cc1cccc(-n2c(C)nc3c(cnn3-c3ccc(F)cc3)c2=O)c1	i	9.38*	-0.745	0.403	17.1	-0.768	-4.18	?
O=[N+]([O-])c1cccc(C=Nc2ccc3oc(-c4cccc5ccccc45)nc3c2)c1	i	/	/	/	/	/	/	/
CCOc1ccc2nc(NC(=O)c3cc(OC)c(OC)c(OC)c3)sc2c1	i	/	/	/	/	/	/	/
COC(=O)C1=C(C)N(C)C(C)=C(C(=O)OC)C1c1cc(Br)ccc1OC	i	/	/	/	/	/	/	/
COC(=O)C(C)n1cnc2c(cnn2-c2ccc(Cl)cc2)c1=O (stereo not given)	i	4.63*	-0.169	/	-9.4	0.104	-5.04	-42.6
CCOC(=O)CNC(=O)CSc1nnc(-c2ccco2)n1N	i	2.27*	1.22	-0.0442	-8.8	-0.29	-27.2*	-88.7*
O=C(NC1CC1)c1c[nH]c2ccc(S(=O)(=O)Nc3cccc(C(F)(F)F)c3)cc2c1=O	/	-1.86*	0.464	1.38	7.3	0.0102	-10.8	?
COc1ccc(S(=O)(=O)C(C#N)c2nc3ccccc3nc2N2CCC(C)CC2)cc1 (stereo not given)	/	3.95*	0.898	0.818	20.8	-1.58	?	-42.6
CN(C)c1ccc(N/C=C/C(=O)c2ccccc2)cc1	/	2.54*	-0.0646	-4.44*	-28.3	0.231	?	-8.64
COc1ccccc1N1CCN(C(=O)CSc2nc3ccccc3c(=O)n2CC2CCCO2)CC1 (stereo not given)	i	9.71*	-2.56	-1.46	18.5	1.88	-1.53	-6.15
O=C(Cn1ccc2ccccc2c1=O)NCCC(=O)N1CCN(C2CCCCC2)CC1	i	17*	-0.863	-0.877	26.1	-0.278	-1.51	-24.5
Cc1ccc(C)c(N2CCN(C(=O)c3cc4ccccn4n3)CC2)c1	i	30.8*	-0.769	1.71	6.9	0.881	55.3	9.96
Cc1ccc2nc(-c3cccc(NC(=O)c4ccco4)c3)[nH]c2c1	i	7.02*	-0.00485	-1.66	-28.2	1.55	-27.8	-38.4
O=C(CSc1ccc2nnc(-c3ccccn3)n2n1)N1CCN(c2ccccc2)CC1	i	3.25*	-0.585	-0.51	-2.7	0.571	-8.52	?
CC(Oc1ccc(F)cc1)C(=O)Nc1sc2c(c1C(=O)NCc1cccnc1)CCCC2 (stereo not given)	/	/	/	/	/	2.03	/	/
COc1cccc(-c2cc(C(N)=O)on2)c1	i	/	/	/	/	/	/	/
